Bioassay records: PubChem, Johns Hopkins Ion Channel Center
Hits are enriched below; roughly 2.9% of the tested compounds scored in any of these assays.
TRPC6 inhibitor: blocks the mouse TRPC6 cation channel. HEK293-TRPC6, membrane potential dye, ACh-evoked depolarization; active compounds read low. B-score at 10 µM. hit rate 1.1% among 310,000;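 active means B-score under library mean minus 3 SD, initial fluorescence not abnormally high, positive integrated signal ratio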;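 further: B-score derived from integrated fluorescence ratio over the kinetic read; more negative B-score means stronger inhibition of depolarization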
TRPC4 potent: allosterically enhances the mouse TRPC4 cation channel. Q9QUQ5. HEK293 TRPC4beta/mu-opioid, DAMGO EC20, Fluo-4 Ca2+ flux; active compounds read high. B-score at 10 µM. hit rate 0.42% among 310,000;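 active means B-score of calcium response area above 5 SD of library B-scores, with initial fluorescence ratio within 5 SD of library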;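 further: B-score of integrated fluorescence ratio over time as area under calcium response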
TRPC6 activator: activators of mouse TRPC6 channel | AID 2550 | hit rate 0.13% among 310,000 | B-score at 10 µM | Q61143 | HEK293-TRPC6 membrane potential dye fluorescence; active compounds read high;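 active means B-score of the integrated fluorescence ratio above library mean plus 3 SD, and starting fluorescence ratio within library mean plus 5 SD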;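 further: higher score means more depolarization so channel activation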
TRPC4 block: inhibitors of mouse TRPC4 channel; Q9QUQ5; HEK293 TRPC4beta/mu-opioid, DAMGO-evoked Fluo4 calcium flux; active compounds read low; B-score at 10 µM; hit rate 0.39% among 300,000;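 active means B-score over 3 SD under the library average, no early fluorescence shift, positive overall ratio signal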
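Signal: kinetic Fluo4 fluorescence imaging of calcium influx. Material: stable TRPC4beta/mu-opioid receptor HEK293 cells. Probe or stimulus: DAMGO in two steps, submaximal then maximal.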
Kir21 inh: inhibitors of mouse Kir2.1 inward-rectifier potassium channel; P35561; HEK293-Kir2.1, FluxOR thallium flux fluorescence; active compounds read low; B-score at 10 µM; hit rate 0.85% among 310,000; AID 1672;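 active means fluorescence ratio B-score at or below minus 3 SD of library scores, with starting-brightness B-score within 2 SD, cut at about -4.2 in these data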;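 further: channel flux triggered by added potassium and thallium sulfate stimulus; B-score of peak minus minimum fluorescence over baseline after thallium stimulus; more negative B-score means stronger Kir2.1 block with less thallium influx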
Target sequence (P35561 whole entry, looked up): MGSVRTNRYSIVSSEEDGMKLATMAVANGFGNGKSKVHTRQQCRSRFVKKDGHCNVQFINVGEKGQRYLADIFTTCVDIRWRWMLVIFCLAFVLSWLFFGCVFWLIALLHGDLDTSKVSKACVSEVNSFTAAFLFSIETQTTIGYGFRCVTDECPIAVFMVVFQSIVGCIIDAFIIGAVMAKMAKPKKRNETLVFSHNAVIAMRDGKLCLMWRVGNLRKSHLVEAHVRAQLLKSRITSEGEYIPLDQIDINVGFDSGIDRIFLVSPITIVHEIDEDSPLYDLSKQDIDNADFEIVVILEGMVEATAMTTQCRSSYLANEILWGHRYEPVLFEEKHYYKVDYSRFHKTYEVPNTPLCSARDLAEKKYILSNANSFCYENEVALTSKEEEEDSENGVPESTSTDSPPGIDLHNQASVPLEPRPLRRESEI
TRPC4 act: opens the mouse TRPC4 cation channel; Q9QUQ5; HEK293 TRPC4beta/mu-opioid, Fluo4 calcium fluorescence; active compounds read high; hit rate 0.49% among 310,000; B-score at 10 µM;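 active means B-score above 5 SD of library B-scores, and initial fluorescence ratio not above library mean plus 5 SD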;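 further: positive B-score marks a calcium rise read as TRPC4 activation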
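Assay system: HEK293 cells stably co-expressing mouse TRPC4beta and mu-opioid receptor / Timing: Fluo4 dye loading 45 min at room temperature, 110 s recording / Signal: Fluo4 calcium-sensitive dye fluorescence, kinetic, 1 Hz baseline / Read-out: integrated baseline-normalised fluorescence ratio, converted to per-well B score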
Numbers without * were called inactive; i = inactive.

SMILES	TRPC6 inhibitor	TRPC4 potent	TRPC6 activator	TRPC4 block	Kir21 inh	TRPC4 act
CC1CC(C)CN(S(=O)(=O)c2ccc(C(=O)N(c3ccccn3)C3CCCCC3)cc2)C1 (stereo not given)	i	i	i	-6*	1.6	i
CC1Cc2nc(SCC(N)=O)n(Cc3ccccc3)c(=O)c2S1 (stereo not given)	i	i	i	i	-0.74	i
Cc1cccc(N(C)S(=O)(=O)c2cccc3nsnc23)c1	i	i	i	i	-4.3*	i
CCOc1ccccc1N(CC(=O)N1CCOCC1)S(=O)(=O)c1ccccc1	i	i	i	-6*	0.47	93*
Cc1ccc(CNC(=O)C2CCN(c3nc(C)cc(C)n3)CC2)cc1	i	i	i	i	0.48	i
CCn1c(N)[n+](CC(=O)Nc2ccc(SC(F)F)cc2)c2ccccc21	i	i	i	i	-1.7	156*
Cc1ccc(NC(=O)Nc2cccc([N+](=O)[O-])c2)nc1	i	19*	i	i	2	i
COc1ccc(/C=C2/SC(=S)N(CCCC(=O)Nc3ccccc3C(=O)O)C2=O)cc1	i	i	i	-6*	0.05	i
Cc1cc2c(cc1C)N(Cc1ccc(Cl)cc1)C1=NCCCN12	i	111*	i	i	-2.2	i
COc1ccc2c3c(cccc13)C(=O)CC2	i	i	i	i	-16	i
COc1ccccc1N1CCNC(C)C1=O (stereo not given)	i	i	i	i	-2.1	i
CN(C)S(=O)(=O)n1cc(/C=C(\NC(=O)c2ccccc2)C(=O)N2CCCC2)c2ccccc21	i	i	i	i	-0.17	i
CC(C)Cc1nc2ccccc2n1CCc1ccccc1	i	i	i	i	-6.5*	i
CN(C)CCCN(C(=O)c1ccc2c(c1)CCCC2)c1nc2ccc(Cl)cc2s1	i	i	i	i	-4.3*	i
O=C(CCn1c(=O)[nH]c2ccsc2c1=O)N1CCN(c2ccc([N+](=O)[O-])cc2)CC1	i	i	i	i	0.97	i
CCCCCCCOC(=O)C[N+](C)(C)CCOC1CC2CCC1(C)C2(C)C (stereo not given)	i	i	i	i	-8.2*	i
Cc1[nH]c(C)c(S(=O)(=O)Nc2cccc(Cl)c2C)c1C(=O)N1CCCCC1	i	i	i	i	-1.1	i
CC1(C)CC2CC(C)(CN2/C=N/c2sc3c(c2C#N)CC(C)(C)NC3(C)C)C1 (stereo not given)	i	i	i	i	0.39	i
COc1ccc(NC(=O)CCC(=O)c2ccc(C(C)C)cc2)cc1	i	i	i	i	0.51	i
COc1ccc2cc(C(=O)/C=C/c3cc(OC)c(O)c(OC)c3)ccc2c1	i	i	i	i	-0.32	i
CCOC(=O)/C(C#N)=C/c1c(N2CCN(c3ccc(OC)cc3)CC2)nc2c(C)cccn2c1=O	i	11*	i	i	-0.02	i
CCOc1ccc2ncc(C(=O)c3ccc(OC)cc3)c(N3CCN(CC)CC3)c2c1	i	i	i	i	0.36	120*
CCCCC(CC)CNC(=O)CN1C(=O)NC2(CCc3ccccc32)C1=O (stereo not given)	i	i	i	i	-1.3	i
Fc1ccc(NC(=S)NCCN2CCOCC2)c(F)c1F	i	i	i	i	2	i
CC(C)C(=O)NC(C)C(c1cccs1)N1CCN(c2ccccc2)CC1 (stereo not given)	i	i	i	i	0.77	53*
SMILES	TRPC6 inhibitor	TRPC4 potent	TRPC6 activator	TRPC4 block	Kir21 inh	TRPC4 act
CCSC(C)CC1C/C(=N/O)c2c(CC)noc2C1 (stereo not given)	i	i	i	i	-0.13	i
COc1cccc(NCc2ccc([N+](=O)[O-])s2)c1	i	i	i	-6*	-0.89	i
CC1CCC(C(=O)NC(C(=O)Nc2ccccn2)C(C)C)CC1 (stereo not given)	i	i	i	i	-2.2	i
COc1ccc(C(=O)N/N=C(\C)CC(=O)Nc2cccc(C(F)(F)F)c2)cc1	i	i	i	i	0.44	i
COc1cccc(CNC(=O)c2ccc(COc3ccccc3)cc2)c1	i	i	i	i	-0.22	i
COc1ccccc1N1CCN(c2ncc(C(=O)N3CCN(c4cccc(Cl)c4)CC3)c3ccccc23)CC1	i	21*	i	i	1.5	i
CCOC(=O)CC(NC(=O)c1cc2cc(Br)ccc2oc1=O)c1cccc([N+](=O)[O-])c1 (stereo not given)	i	26*	i	i	0.08	i
CCN(CC)CCSc1nc(O)c(C(C)C)c(=O)[nH]1	i	12*	i	i	1.4	80*
COc1ccc(OC)c(S(=O)(=O)Nc2ccccc2C)c1	i	i	i	i	0.38	i
N=c1c2c(-c3ccccc3)c(-c3ccccc3)n(Cc3ccco3)c2ncn1Cc1ccccc1	i	i	i	i	-5.9*	i
Cc1cc(C)c2c(N)c3ccccc3nc2n1	i	i	i	i	1.1	i
COc1ccc(CN=Cc2[nH]c3ccc(Br)c(Cl)c3c2O)cc1	i	i	16*	i	-3.5	i
N#Cc1c(N2CCN(C(=O)c3ccccc3)CC2)nc(-c2ccccc2)c2c1CCCC2	i	i	i	i	1.3	i
CN(CC(=O)Nc1ccccc1Br)Cc1nc2ccccc2c(=O)[nH]1	i	i	i	i	-0.33	i
Cc1ccc(C(=O)NNC(=S)NC(=O)c2ccc(Cl)cc2)cc1	i	i	i	i	-0.6	222*
CC(C)(C)c1ccc(N2C(=N)SCC2=O)cc1	i	33*	i	i	-1.3	i
COCc1cc(C)nc(NC2CC(C)(C)NC(C)(C)C2)c1C#N	i	i	i	i	-0.63	i
O=C(NC1CCN(Cc2ccccc2)CC1)c1cccc(S(=O)(=O)Nc2cc(C(F)(F)F)ccc2Cl)c1	i	21*	i	i	-0.14	i
CCN(CC)S(=O)(=O)c1cccc(C(=O)OCC(=O)c2ccc3c(c2)OCCO3)c1	i	i	i	i	0.93	i
O=S(=O)(c1cccc2cccnc12)N1CCOCC1	i	i	i	i	0.53	i
Cc1ccc(C2=NN(S(=O)(=O)c3ccccc3)C(c3ccccc3O)C2)cc1 (stereo not given)	i	13*	i	i	0	i
Cc1cc(S(=O)(=O)NC2CCN(Cc3ccccc3)CC2)c(C)cc1Cl	i	20*	i	i	0.47	i
Cc1ccc(-c2nc(CS(=O)CC(=O)NCCCN3CCN(Cc4ccccc4)CC3)c(C)o2)cc1 (stereo not given)	i	i	i	i	-0.05	i
CC(C)(C)c1ccccc1NC(=O)N1CCNC(=O)C1CC(=O)Nc1ccc(F)cc1 (stereo not given)	i	i	i	i	-0.03	i
